From ChEMBL document CHEMBL1147405, “New bicyclam-GalCer analogue conjugates: synthesis and in vitro anti-HIV activity” (Bioorg Med Chem Lett, 2004)

Legend:
CEM-SS [1] = assay: Effective concentration of compound against HIV-1 LAI strain in CEM-SS cells; type: functional, cell-based; settings: Homo sapiens
Procedure, shortened: (§1)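 CEM-SS cells infected with HIV-1 LAI. Virus replication followed by reverse transcriptase activity measurement. EC50 is the concentration inhibiting 50% of virus replication. Relative potency is the ratio to AMD3100.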

[2] = (§2) Concentration of compound causing 50% death of uninfected cells; type: cell-based; settings: human, CEM-SS cells (uninfected)
Procedure, shortened: (§3)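 Uninfected cells of each line (CEM-SS, MT4 or PBMC) exposed to compound; CC50 taken as the concentration causing 50% death of uninfected cells.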

CEM-SS [3] = assay: Potency of compound against HIV-1 LAI strain in CEM-SS cells relative to AMD3100; type: functional, Homo sapiens; procedure, shortened: as §1
GHOST CXCR4 [4] = assay: Inhibitory concentration of compound against HIV-1 LAI strain in GHOST CXCR4 cell line; type: functional, cell-based; settings: Homo sapiens
Procedure, shortened: (§4)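 GHOST osteosarcoma cells express CD4, CXCR4 or CCR5 plus an HIV-2 LTR-GFP reporter, grown in Dulbecco medium with 10% FCS. Seeded at 2.5 10⁵ per well; 24 h later pretreated with compound for 1 h at 37 °C. Infected with HIV-1 Lai (CXCR4) or Bal (CCR5), 2 h adsorption, washed, cultured 48 h with drug. GFP+ cells counted by flow cytometry; IC50 from median-effect plot.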

GHOST CXCR4 [5] = assay: Potency of compound against HIV-1 LAI strain in GHOST CXCR4 cell line relative to AMD3100; type: functional, Homo sapiens; procedure, shortened: as §4
MT4 [6] = assay: Potency of compound against HIV-1 IIIB strain in MT-4 cells relative to AMD3100; type: functional, Homo sapiens
Procedure, shortened: (§5)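 MT4 cells infected with HIV-1 IIIB. Virus-induced cytopathogenic effect scored. EC50 is the concentration protecting 50% of infected cells against cytopathogenicity. Relative potency is expressed against AMD3100.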

MT4 [7] = assay: Effective concentration of compound against HIV-1 IIIB strain in MT-4 cells; type: functional, cell-based; settings: Homo sapiens; procedure, shortened: as §5
[8] = as §2; type: ADME, cell-based; settings: human; procedure, shortened: as §3
PBMC [9] = assay: Effective concentration of compound against HIV-1 89.6 strain in PBMC cells; type: functional, cell-based; settings: Homo sapiens
Procedure, shortened: (§6)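 PBMC infected with dual-tropic HIV-1 89.6. Virus growth measured by reverse transcriptase activity. EC50 is the concentration protecting 50% of infected cells. Relative potency is expressed against AMD3100.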

PBMC [10] = assay: Potency of compound against HIV-1 89.6 strain in PBMC cells relative to AMD3100; type: functional, Homo sapiens; procedure, shortened: as §6
GHOST CCR5 = assay: Inhibitory concentration of compound against HIV-1 Ba1 strain in GHOST CCR5 cell line; type: functional, cell-based; settings: Homo sapiens; procedure, shortened: as §4

Question: For `CCOC(=O)CCCCN1CCCN(Cc2ccc(CN3CCCNCCNCCCNCC3)cc2)CCNCCCNCC1`, which EC50 (CEM-SS [1]) is on record?
Answer: Its EC50 is 910 nM.

Question: What about the CC50 [2] of the same molecule?
Answer: The CC50 was > 100000 nM.

Question: And the Relative potency (CEM-SS [3])?
Answer: Its Relative potency is ~7.

Question: And the IC50 (GHOST CXCR4 [4])?
Answer: Its IC50 is 7.1 nM.

Question: What about the Relative potency (GHOST CXCR4 [5]) of the same molecule?
Answer: Its Relative potency is ~7.

Question: And the Relative potency (MT4 [6])?
Answer: The Relative potency was ~10.

Question: What about the EC50 (MT4 [7]) of the same molecule?
Answer: The EC50 was 690 nM.

Question: And the CC50 ([8]; MT4 cells (uninfected))?
Answer: The CC50 was > 100000 nM.

Question: What about the CC50 ([8]; PBMC (uninfected)) of the same molecule?
Answer: Its CC50 is > 100000 nM.

Question: What about the EC50 (PBMC [9]) of the same molecule?
Answer: Its EC50 is 25 nM.

Question: What about the Relative potency (PBMC [10]) of the same molecule?
Answer: Its Relative potency is ~7.

Question: What about the IC50 (GHOST CCR5) of the same molecule?
Answer: The IC50 was > 50000 nM.

Question: Which results are given for `CCCCCCCCCCCCCC(=O)N[C@@H](CCCCNC(=O)CCCCN1CCCN(Cc2ccc(CN3CCCNCCNCCCNCC3)cc2)CCNCCCNCC1)C(=O)N[C@@H](CO[C@@H]1O[C@@H](CO)[C@H](O)[C@H](O)[C@@H]1O)C(=O)O`?
Answer: EC50 (CEM-SS [1]): 5200 nM; CC50 [2]: > 50000 nM; Relative potency (CEM-SS [3]): ~40; IC50 (GHOST CXCR4 [4]): 86 nM; Relative potency (GHOST CXCR4 [5]): ~90; Relative potency (MT4 [6]): ~45; EC50 (MT4 [7]): 2800 nM; CC50 ([8]; MT4 cells (uninfected)): > 50000 nM; CC50 ([8]; PBMC (uninfected)): > 28000 nM; EC50 (PBMC [9]): 470 nM; Relative potency (PBMC [10]): ~125; IC50 (GHOST CCR5): > 50000 nM

Question: What does the source list for `CCCCCCCCCCCCCC(=O)N[C@@H](CCCCNC(=O)CCCCN1CCCNCCN(Cc2ccc(CN3CCCNCCNCCCNCC3)cc2)CCCNCC1)C(=O)N[C@@H](CO[C@@H]1O[C@@H](CO)[C@H](O)[C@H](O)[C@@H]1O)C(=O)O`?
Answer: EC50 (CEM-SS [1]): 6000 nM; CC50 [2]: > 100000 nM; Relative potency (CEM-SS [3]): ~50; IC50 (GHOST CXCR4 [4]): 21 nM; Relative potency (GHOST CXCR4 [5]): ~20; Relative potency (MT4 [6]): ~45; EC50 (MT4 [7]): 2900 nM; CC50 ([8]; MT4 cells (uninfected)): > 100000 nM; CC50 ([8]; PBMC (uninfected)): > 10000 nM; EC50 (PBMC [9]): 250 nM; Relative potency (PBMC [10]): ~65; IC50 (GHOST CCR5): > 10000 nM

Question: Which results are given for `CCCCCCCCCCCCCC(=O)N[C@@H](CO[C@@H]1O[C@@H](CO)[C@H](O)[C@H](O)[C@@H]1O)C(=O)O`?
Answer: EC50 (CEM-SS [1]): 10000 nM; CC50 [2]: > 100000 nM; EC50 (MT4 [7]): > 100000 nM; CC50 ([8]; MT4 cells (uninfected)): > 100000 nM

Question: For `c1cc(CN2CCCNCCNCCCNCC2)ccc1CN1CCCNCCNCCCNCC1` [PLERIXAFOR], which EC50 (CEM-SS [1]) is on record?
Answer: The EC50 was 127 nM.

Question: What about the CC50 [2] of the same molecule?
Answer: The CC50 was > 10000 nM.

Question: And the IC50 (GHOST CXCR4 [4])?
Answer: Its IC50 is 0.95 nM.

Question: What about the EC50 (MT4 [7]) of the same molecule?
Answer: The EC50 was 65 nM.

Question: What about the CC50 ([8]; MT4 cells (uninfected)) of the same molecule?
Answer: Its CC50 is > 10000 nM.

Question: What about the CC50 ([8]; PBMC (uninfected)) of the same molecule?
Answer: The CC50 was > 10000 nM.

Question: And the EC50 (PBMC [9])?
Answer: Its EC50 is 3.8 nM.

Question: And the IC50 (GHOST CCR5)?
Answer: Its IC50 is > 5000 nM.

Question: With `Cc1cn([C@H]2C[C@H](N=[N+]=[N-])[C@@H](CO)O2)c(=O)[nH]c1=O` [ZIDOVUDINE] as the molecule, how does the EC50 (CEM-SS [1]) read?
Answer: Its EC50 is 6.3 nM.

Question: And the EC50 (MT4 [7])?
Answer: The EC50 was 9.9 nM.

Question: And the EC50 (PBMC [9])?
Answer: Its EC50 is 24 nM.
